The results in this text go back to ChEMBL document CHEMBL1145179, “Synthesis and enzyme-specific activation of carbohydrate-geldanamycin conjugates with potent anticancer activity” (J Med Chem, 2005).

Bounds are passed on as bounds.

Format in all cases: functional, cell-based
One assay has as its system K562. In words: Inhibitory concentration against human leukemia K562 cell lines. The method, boiled down:
(§1)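 MTS assay. Cells (2000-10 000) seeded in RPMI-1640 and grown 24 h, then exposed to various concentrations for 72 h at 37 °C under 5% CO₂. MTS (2 mg/ml) with PMS (25 µM) added for 3 h at 37 °C, and formazan read at 490 nm. IC50 taken from dose-response curves of % growth vs untreated control.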

Assay [1] relates to MCF7. Briefly: Inhibitory concentration against human Breast cancer MCF-7 cell lines. The method, boiled down:
as §1

For the next assay, the system named is SW-620. In words: Inhibitory concentration against human colorectal carcinoma SW620 cell lines. The method, boiled down: as §1
The subject of another assay is HT-29. Briefly: Inhibitory concentration against human colorectal carcinoma HT-29 cell lines. An outline of the steps:
as §1

Assay [2] relates to MCF7. In words: Inhibitory concentration against human breast cancer MCF-7 cell lines. The method, boiled down: as §1

In the case of `COC1/C=C\C=C(/C)C(=O)NC2=CC(=O)C(NCCCCCO[C@@H]3O[C@@H](CO)[C@H](O)[C@H](O)[C@@H]3O)=C(C[C@@H](C)C[C@H](OC)[C@H](O)C(C)/C=C(\C)[C@@H]1OC(N)=O)C2=O` (stereo partly drawn), the IC50 in the assay with K562 is greater than 19 µM; with MCF7 [1] it was greater than 17 µM; in the assay with SW-620 it was greater than 13 µM; in the assay with HT-29, greater than 13 µM.

In the case of `COC1/C=C\C=C(/C)C(=O)NC2=CC(=O)C(NCCOCCO[C@@H]3O[C@@H](CO)[C@H](O)[C@H](O)[C@@H]3O)=C(C[C@@H](C)C[C@H](OC)[C@H](O)C(C)/C=C(\C)[C@@H]1OC(N)=O)C2=O` (stereo partly drawn), the concentration for half-maximal inhibition (IC50) is greater than 15 µM with K562, greater than 22 µM in the assay on MCF7 [1], greater than 11 µM in the assay with SW-620 and greater than 13 µM in the assay on HT-29.

With `COC1/C=C\C=C(/C)C(=O)NC2=CC(=O)C(NCCO[C@@H]3O[C@@H](CO)[C@@H](O[C@@H]4O[C@@H](CO)[C@H](O)[C@H](O)[C@@H]4O)[C@H](O)[C@@H]3O)=C(C[C@@H](C)C[C@H](OC)[C@H](O)C(C)/C=C(\C)[C@@H]1OC(N)=O)C2=O` (stereo partly drawn), the half-inhibitory concentration (IC50) in the assay on K562 is greater than 25 µM; in the assay on MCF7 [1] it was greater than 22 µM; in the assay with SW-620, greater than 20 µM; in the assay with HT-29 it was greater than 25 µM.

For the compound `COC1/C=C\C=C(/C)C(=O)NC2=CC(=O)C(NCCO[C@@H]3O[C@@H](CO)[C@@H](O)[C@H](O)[C@@H]3O)=C(C[C@@H](C)C[C@H](OC)[C@H](O)C(C)/C=C(\C)[C@@H]1OC(N)=O)C2=O` (stereo partly drawn), the IC50 with K562 was 0.381 µM; with MCF7 [1], 0.754 µM; in the assay with SW-620, 0.0702 µM; in the assay on HT-29 it was 0.105 µM.

As for `COC1/C=C\C=C(/C)C(=O)NC2=CC(=O)C(NCCCO[C@@H]3O[C@@H](CO)[C@H](O)[C@H](O)[C@@H]3O)=C(C[C@@H](C)C[C@H](OC)[C@H](O)C(C)/C=C(\C)[C@@H]1OC(N)=O)C2=O` (stereo partly drawn), the half-inhibitory concentration (IC50) is greater than 14 µM with K562, greater than 12 µM with MCF7 [1], greater than 14 µM with SW-620 and greater than 6 µM in the assay on HT-29.

Regarding `COC1/C=C\C=C(/C)C(=O)NC2=CC(=O)C(NCCO[C@@H]3O[C@@H](CO)[C@H](O)[C@H](O)[C@@H]3O)=C(C[C@@H](C)C[C@H](OC)[C@H](O)C(C)/C=C(\C)[C@@H]1OC(N)=O)C2=O` (stereo partly drawn), the 50% inhibitory concentration (IC50) was greater than 23 µM with K562, greater than 25 µM with MCF7 [1], greater than 8 µM in the assay with SW-620 and greater than 14 µM in the assay with HT-29.

Turning to `COC1=C2C[C@@H](C)C[C@H](OC)[C@H](O)[C@@H](C)/C=C(\C)[C@H](OC(N)=O)[C@@H](OC)/C=C\C=C(/C)C(=O)NC(=CC1=O)C2=O` [GELDANAMYCIN], the IC50 in the assay on K562 amounted to 0.0221 µM; in the assay on MCF7 [2] it was 0.0065 µM; in the assay on SW-620, 0.0062 µM; with HT-29 it was 0.0245 µM.
